Calls of active or inactive are those of the source. The rule behind the calls is not given here.
Assays:
[1] = test system: Staphylococcus epidermidis; assay: Antibacterial activity against Staphylococcus epidermidis ATCC 26069 at 100 ug/disk after 24 hrs by disk diffusion method; format: functional; settings: for zone of inhibition at 100 µg/disc: ATCC 26069, 24 h, read-out: IZ
Outline: (§1)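 Disk diffusion on media seeded with the organism. Sterile paper discs (6 mm) carried test compound dissolved in DMSO at 12.5, 50, 100 or 200 µg/disc. DMSO-only discs served as controls. Plates were incubated 24 h at 37 °C. The read-out is the growth-inhibition zone diameter in mm, averaged over three trials (±1 mm).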

Staphylococcus aureus [2] = assay: Antibacterial activity against Staphylococcus aureus ATCC 25923 at 50 ug/disk after 24 hrs by disk diffusion method; format: functional; settings: for zone of inhibition at 50 µg/disc: ATCC 25923, 24 h, read-out: IZ; outline: as §1
Staphylococcus aureus [3] = assay: Antibacterial activity against Staphylococcus aureus ATCC 25923 at 200 ug/disk after 24 hrs by disk diffusion method; format: functional; settings: for zone of inhibition at 200 µg/disc: ATCC 25923, 24 h, read-out: IZ; outline: as §1
Escherichia coli [4] = assay: Antibacterial activity against Escherichia coli ATCC 44752 at 100 ug/disk after 24 hrs by disk diffusion method; format: functional, organism-based; outline: as §1
Candida albicans [5] = assay: Antifungal activity against Candida albicans ATCC 10231 at 200 ug/disk after 24 hrs by disk diffusion method; format: functional; settings: for zone of inhibition at 200 µg/disc: ATCC 10231, 24 h, read-out: IZ; outline: as §1
Escherichia coli [6] = assay: Antibacterial activity against Escherichia coli ATCC 44752 at 200 ug/disk after 24 hrs by disk diffusion method; format: functional, organism-based; outline: as §1
Candida albicans [7] = assay: Antifungal activity against Candida albicans ATCC 10231 at 50 ug/disk after 24 hrs by disk diffusion method; format: functional; settings: for zone of inhibition at 50 µg/disc: ATCC 10231, 24 h, read-out: IZ; outline: as §1
Escherichia coli [8] = assay: Antibacterial activity against Escherichia coli ATCC 44752 at 50 ug/disk after 24 hrs by disk diffusion method; format: functional, organism-based; outline: as §1
Candida albicans [9] = assay: Antifungal activity against Candida albicans ATCC 10231 at 100 ug/disk after 24 hrs by disk diffusion method; format: functional; settings: for zone of inhibition at 100 µg/disc: ATCC 10231, 24 h, read-out: IZ; outline: as §1
Staphylococcus aureus [10] = assay: Antibacterial activity against Staphylococcus aureus ATCC 25923 at 100 ug/disk after 24 hrs by disk diffusion method; format: functional; settings: for zone of inhibition at 100 µg/disc: ATCC 25923, 24 h, read-out: IZ; outline: as §1
[11] = test system: Staphylococcus epidermidis; assay: Antibacterial activity against Staphylococcus epidermidis ATCC 26069 at 200 ug/disk after 24 hrs by disk diffusion method; format: functional; settings: for zone of inhibition at 200 µg/disc: ATCC 26069, 24 h, read-out: IZ; outline: as §1
[12] = test system: Staphylococcus epidermidis; assay: Antibacterial activity against Staphylococcus epidermidis ATCC 26069 at 50 ug/disk after 24 hrs by disk diffusion method; format: functional; settings: for zone of inhibition at 50 µg/disc: ATCC 26069, 24 h, read-out: IZ; outline: as §1

Compound	zone of inhibition at 100 µg/disc [1]	zone of inhibition at 50 µg/disc (Staphylococcus aureus [2])	zone of inhibition at 200 µg/disc (Staphylococcus aureus [3])	inhibition zone (IZ) (Escherichia coli [4])	zone of inhibition at 200 µg/disc (Candida albicans [5])	inhibition zone (IZ) (Escherichia coli [6])	zone of inhibition at 50 µg/disc (Candida albicans [7])	inhibition zone (IZ) (Escherichia coli [8])	zone of inhibition at 100 µg/disc (Candida albicans [9])	zone of inhibition at 100 µg/disc (Staphylococcus aureus [10])	zone of inhibition at 200 µg/disc [11]	zone of inhibition at 50 µg/disc [12]	inhibition zone (IZ) (Candida albicans [7])	further results
CC(=O)C1=C(C)Nc2cc(Cl)ccc2SC1c1ccc([N+](=O)[O-])cc1 (centres undefined)	11 mm	7 mm	11 mm	inactive	14 mm	inactive	9 mm	inactive	11 mm	7 mm	11 mm	10 mm	–	–
CCOC(=O)C1=C(C)Nc2ccccc2SC1c1ccc(C)cc1 (centres undefined)	–	–	–	inactive	–	inactive	–	inactive	–	–	–	–	inactive	inhibition zone (IZ) [1]: inactive; inhibition zone (IZ) (Staphylococcus aureus [2]): inactive; inhibition zone (IZ) (Staphylococcus aureus [3]): inactive; inhibition zone (IZ) (Candida albicans [5]): inactive; inhibition zone (IZ) (Candida albicans [9]): inactive; inhibition zone (IZ) (Staphylococcus aureus [10]): inactive; inhibition zone (IZ) [11]: inactive; inhibition zone (IZ) [12]: inactive
CC(=O)C1=C(C)Nc2ccccc2SC1c1ccccc1[N+](=O)[O-] (centres undefined)	9 mm	8 mm	12 mm	inactive	16 mm	inactive	11 mm	inactive	13 mm	11 mm	10 mm	7 mm	–	–
CC(=O)C1=C(C)Nc2ccccc2SC1c1ccc([N+](=O)[O-])cc1 (centres undefined)	12 mm	10 mm	13 mm	inactive	20 mm	inactive	16 mm	inactive	18 mm	12 mm	13 mm	10 mm	–	–
CCOC(=O)C1=C(C)Nc2ccccc2SC1c1ccc(F)cc1 (centres undefined)	–	–	–	inactive	–	inactive	–	inactive	–	–	–	–	inactive	inhibition zone (IZ) [1]: inactive; inhibition zone (IZ) (Staphylococcus aureus [2]): inactive; inhibition zone (IZ) (Staphylococcus aureus [3]): inactive; inhibition zone (IZ) (Candida albicans [5]): inactive; inhibition zone (IZ) (Candida albicans [9]): inactive; inhibition zone (IZ) (Staphylococcus aureus [10]): inactive; inhibition zone (IZ) [11]: inactive; inhibition zone (IZ) [12]: inactive
CC(=O)C1=C(C)Nc2ccccc2SC1c1ccc(O)cc1 (centres undefined)	11 mm	7 mm	10 mm	inactive	17 mm	inactive	15 mm	inactive	17 mm	9.5 mm	12 mm	11 mm	–	–
CC(=O)C1=C(C)Nc2ccccc2SC1c1ccc(F)cc1 (centres undefined)	11 mm	7 mm	10 mm	inactive	20 mm	inactive	18 mm	inactive	20 mm	9 mm	11 mm	10 mm	–	–
CC(=O)C1=C(C)Nc2cc(Cl)ccc2SC1c1ccccc1[N+](=O)[O-] (centres undefined)	8 mm	7 mm	8 mm	inactive	–	inactive	–	inactive	–	7 mm	8 mm	7 mm	inactive	inhibition zone (IZ) (Candida albicans [5]): inactive; inhibition zone (IZ) (Candida albicans [9]): inactive
CC(=O)C1=C(C)Nc2cc(Cl)ccc2SC1c1ccc(Cl)cc1 (centres undefined)	7.5 mm	7 mm	10 mm	inactive	13 mm	inactive	10 mm	inactive	11 mm	7.5 mm	10 mm	7 mm	–	–
CC(=O)C1=C(C)Nc2cc(Cl)ccc2SC1c1ccc(F)cc1 (centres undefined)	8 mm	8 mm	9 mm	inactive	10 mm	inactive	8 mm	inactive	9 mm	9 mm	8 mm	7 mm	–	–
CCOC(=O)C1=C(C)Nc2ccccc2SC1c1ccc([N+](=O)[O-])cc1 (centres undefined)	–	–	7 mm	inactive	7 mm	inactive	–	inactive	6.5 mm	6.5 mm	–	–	inactive	inhibition zone (IZ) [1]: inactive; inhibition zone (IZ) (Staphylococcus aureus [2]): inactive; inhibition zone (IZ) [11]: inactive; inhibition zone (IZ) [12]: inactive
CCOC(=O)C1=C(C)Nc2ccccc2SC1c1ccccc1Cl (centres undefined)	–	–	–	inactive	–	inactive	–	inactive	–	–	–	–	inactive	inhibition zone (IZ) [1]: inactive; inhibition zone (IZ) (Staphylococcus aureus [2]): inactive; inhibition zone (IZ) (Staphylococcus aureus [3]): inactive; inhibition zone (IZ) (Candida albicans [5]): inactive; inhibition zone (IZ) (Candida albicans [9]): inactive; inhibition zone (IZ) (Staphylococcus aureus [10]): inactive; inhibition zone (IZ) [11]: inactive; inhibition zone (IZ) [12]: inactive
CC(=O)C1=C(C)Nc2cc(Cl)ccc2SC1c1ccccc1 (centres undefined)	8 mm	7 mm	10 mm	inactive	13 mm	inactive	7 mm	inactive	9 mm	7 mm	11 mm	7 mm	–	–
CC(=O)C1=C(C)Nc2cc(Cl)ccc2SC1c1ccc(Cl)cc1Cl (centres undefined)	–	–	10 mm	inactive	–	inactive	–	inactive	–	7 mm	–	–	inactive	inhibition zone (IZ) [1]: inactive; inhibition zone (IZ) (Staphylococcus aureus [2]): inactive; inhibition zone (IZ) (Candida albicans [5]): inactive; inhibition zone (IZ) (Candida albicans [9]): inactive; inhibition zone (IZ) [11]: inactive; inhibition zone (IZ) [12]: inactive
CC(=O)C1=C(C)Nc2ccccc2SC1c1ccccc1Cl (centres undefined)	7.5 mm	8 mm	9 mm	inactive	15 mm	inactive	12 mm	inactive	15 mm	8 mm	9 mm	7.5 mm	–	–
CC(=O)C1=C(C)Nc2cc(Cl)ccc2SC1c1ccc(Br)cc1 (centres undefined)	10 mm	9 mm	11 mm	inactive	15 mm	inactive	10 mm	inactive	11 mm	10 mm	11 mm	9 mm	–	–
CC(=O)C1=C(C)Nc2cc(Cl)ccc2SC1c1ccccc1Cl (centres undefined)	7 mm	7 mm	11 mm	inactive	15 mm	inactive	10 mm	inactive	12 mm	8 mm	10 mm	7 mm	–	–
